The results in this text go back to ChEMBL document CHEMBL1142096, “Reduced susceptibility of Haemophilus influenzae to the peptide deformylase inhibitor LBM415 can result from target protein overexpression due to amplified chromosomal def gene copy number” (2007).

≈ marks a conversion by molar mass, not a printed value.

Holding throughout (type): functional
Experiment [1] concerns Haemophilus influenzae. Kind of experiment: Antimicrobial activity against Haemophilus influenzae NB65044 by broth microdilution method. An outline of the steps: (§1)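 MIC by CLSI broth microdilution, twofold serial dilutions in HTM broth.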
Background: In broth dilution the organism is exposed to a series of concentrations in liquid medium.

Experiment [2] deals with Haemophilus influenzae. Kind of experiment: Antimicrobial activity against Haemophilus influenzae CDS01 mutant with acrB insertional inactivation by broth microdilution method. An outline of the steps:
as §1

Experiment [3] deals with Haemophilus influenzae. Kind of experiment: Antimicrobial activity against Haemophilus influenzae CDS23 mutant overexpressing Def by broth microdilution method. An outline of the steps: as §1
Experiment [4] relates to Haemophilus influenzae. Kind of experiment: Antimicrobial activity against Haemophilus influenzae CDS40 mutant with acrB insertional inactivation by broth microdilution method. Put shortly:
as §1

In the case of `CN(C)[C@@H]1C(O)=C(C(N)=O)C(=O)[C@@]2(O)C(O)=C3C(=O)c4c(O)cccc4[C@@](C)(O)[C@H]3C[C@@H]12` [TETRACYCLINE], the MIC in the experiment on Haemophilus influenzae [1], in the experiment with Haemophilus influenzae [2], in the experiment with Haemophilus influenzae [3] and in the experiment on Haemophilus influenzae [4] was 0.5 µg/mL (≈ 1.13 µM) throughout.
For the compound `CCC[C@@H]1C[C@@H](C(=O)N[C@@H]([C@H]2O[C@H](SC)[C@H](O)[C@@H](O)[C@H]2O)[C@H](C)Cl)N(C)C1` [CLINDAMYCIN], the MIC against Haemophilus influenzae [1] stood at 8 µg/mL (≈ 18.8 µM); in the experiment on Haemophilus influenzae [2], 0.5 µg/mL (≈ 1.18 µM); with Haemophilus influenzae [3], 4 µg/mL (≈ 9.41 µM); with Haemophilus influenzae [4], 0.5 µg/mL (≈ 1.18 µM).
With `CCCC[C@H](CN(O)C=O)C(=O)N1CCC[C@H]1C(=O)Nc1ccc(F)c[n+]1[O-]`, the MIC against Haemophilus influenzae [1] came to 4 µg/mL (≈ 10.1 µM); in the experiment with Haemophilus influenzae [2] it was 0.25 µg/mL (≈ 0.631 µM); in the experiment on Haemophilus influenzae [3], 64 µg/mL (≈ 161 µM); in the experiment with Haemophilus influenzae [4], 4 µg/mL (≈ 10.1 µM).
